The structures appear in SMILES notation. pEC50: −log10 of the molar value.

Test [1] addresses Core antigen (Hepatitis B virus) (UniProt Q03732). Kind of test: Inhibition of capsid protein in HBV infected in human HepDES19 cells assessed as inhibition of viral replication by measuring minus polarity DNA level at 20 uM incubated for 3 days by strand preferential qPCR analysis relative to control. It counts as cell-based. Details: scale not given: the % may be the effect or the level left. The following applies: time 3.0 day. In outline: (§1)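 HepDES19 cells (HepG2 line carrying a tetracycline-repressible HBV genotype D genome) seeded at 4 x 10^4/well without tetracycline. Compound added 48 h after induction in 1% DMSO, then 3 days at 37°C, 5% CO2. Lysates treated with micrococcal nuclease, then protease. Plus- or minus-strand DNA quantified by strand-preferential qPCR as % of DMSO control. Each compound screened at two concentrations only: 20 and 5 μM, or 10 and 3 μM.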

Test [2] shares this target. In words: Inhibition of capsid protein in HBV infected in human HepDES19 cells assessed as inhibition of viral replication by measuring minus polarity DNA level at 5 uM incubated for 3 days by strand preferential qPCR analysis relative to control. In kind it is cell-based. Details: scale not given: the % may be the effect or the level left. As to conditions: time 3.0 day. In outline: (§2)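 HepDES19 cells (HepG2 line carrying a tetracycline-repressible HBV genotype D genome) seeded at 4 x 10^4/well without tetracycline. Lysates treated with micrococcal nuclease, then protease. Plus- or minus-strand DNA quantified by strand-preferential qPCR as % of DMSO control. Each compound screened at two concentrations only: 20 and 5 μM, or 10 and 3 μM.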

Test [3] has the same target. In words: Inhibition of capsid protein in HBV infected in human HepDES19 cells assessed as inhibition of viral replication by measuring plus polarity DNA level at 3 uM incubated for 3 days by strand preferential qPCR analysis relative to control. The arrangement: scale not given: the % may be the effect or the level left. The following applies: time 3.0 day.
Test [4] has the same target. In words: Inhibition of capsid protein in HBV infected in human HepDES19 cells assessed as inhibition of viral replication by measuring plus polarity DNA level at 20 uM incubated for 3 days by strand preferential qPCR analysis relative to control. In kind it is cell-based. The arrangement: scale not given: the % may be the effect or the level left. As to conditions: time 3.0 day. The essentials:
as §2

For test [5] the target is unchanged. In words: Inhibition of capsid protein in HBV infected in human HepDES19 cells assessed as inhibition of viral replication by measuring minus polarity DNA level at 3 uM incubated for 3 days by strand preferential qPCR analysis relative to control. The arrangement: scale not given: the % may be the effect or the level left. As to conditions: time 3.0 day.
The test system of test [6] is Hepatitis B virus. In words: Antiviral activity against HBV infected in human HepG2.2.15 cells assessed as inhibition of viral replication incubated for 8 days by southern blotting analysis. It counts as functional, organism-based. The following applies: HepG2.2.15, 192 h.
In test [7] the target is Core antigen (Hepatitis B virus) (UniProt Q03732). Kind of test: Inhibition of capsid protein in HBV infected in human HepDES19 cells assessed as inhibition of viral replication by measuring minus polarity DNA level at 10 uM incubated for 3 days by strand preferential qPCR analysis relative to control. In kind it is cell-based. Details: scale not given: the % may be the effect or the level left. As to conditions: time 3.0 day. The essentials:
as §1

Test [8] has the same target. Kind of test: Inhibition of capsid protein in HBV infected in human HepDES19 cells assessed as inhibition of viral replication by measuring plus polarity DNA level at 10 uM incubated for 3 days by strand preferential qPCR analysis relative to control. The following applies: time 3.0 day. The arrangement: scale not given: the % may be the effect or the level left. It counts as cell-based. The essentials:
as §1

For test [9] the target is unchanged. Kind of test: Inhibition of capsid protein in HBV infected in human HepDES19 cells assessed as inhibition of viral replication by measuring plus polarity DNA level at 3 uM incubated for 3 days by strand preferential qPCR analysis relative to control. In kind it is cell-based. The arrangement: scale not given: the % may be the effect or the level left. The following applies: time 3.0 day. In outline:
as §1

Test [10] shares this target. In words: Inhibition of capsid protein in HBV infected in human HepDES19 cells assessed as inhibition of viral replication by measuring minus polarity DNA level at 3 uM incubated for 3 days by strand preferential qPCR analysis relative to control. It counts as cell-based. Details: scale not given: the % may be the effect or the level left. The following applies: time 3.0 day. The essentials: as §1

The subject of test [11] is Hepatitis B virus. In words: Antiviral activity against HBV infected in human HepG2.2.15 cells assessed as inhibition of viral replication in presence of 50% human serum albumin. It counts as functional.

Core antigen (Hepatitis B virus), sequence (Q03732 as listed by the source): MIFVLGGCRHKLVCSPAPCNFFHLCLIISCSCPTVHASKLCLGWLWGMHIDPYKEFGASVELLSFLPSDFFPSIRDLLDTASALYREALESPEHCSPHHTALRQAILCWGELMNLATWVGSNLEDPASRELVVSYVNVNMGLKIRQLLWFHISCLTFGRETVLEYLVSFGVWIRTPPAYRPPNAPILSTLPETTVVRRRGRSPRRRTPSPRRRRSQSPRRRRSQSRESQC

Regarding `CCOC(=O)C1=C(CN2CCC3(CC2)CNC3=O)NC(c2nccs2)=NC1c1ccc(F)cc1Br` (stereo unspecified), the Activity in test [1] amounted to 2.5%; in test [2] it was 3.4%; in test [3], 2.7%; in [4] it was 2.4%.

With `CCOC(=O)C1=C(CN2CCC3(CCNCC3)CC2)NC(c2nccs2)=NC1c1ccc(F)cc1Br` (stereo unspecified), the figures for the Activity in test [1], in test [4] and in [5] were 97.7%, 106% and 67.1%, respectively.

With `CCOC(=O)C1=C(CN2CCC3(CC2)OCCO3)NC(c2nccs2)=NC1c1ccc(F)cc1Br` (stereo unspecified), the Activity was 3.4% in test [1], 3.1% in test [2], 3.8% in [3] and 3.4% in [4].

For the molecule `CCOC(=O)C1=C(CN2CCC3(CCNC3=O)CC2)NC(c2nccs2)=NC1c1ccc(F)cc1Br` (stereo unspecified), the Activity was 37.8% in test [1], 44.1% in [2] and 18.3% in test [4].

Turning to `CCOC(=O)C1=C(CN2CCC3(CNC3)C2)NC(c2nccs2)=NC1c1ccc(F)cc1Br` (stereo unspecified), the Activity was determined as 88.8% in test [1], 82.2% in [4] and 84.5% in [5].

On to `CCOC(=O)C1=C(CN2CCC3(CCN(C(=O)OC(C)(C)C)C3)C2=O)NC(c2nccs2)=NC1c1ccc(F)cc1Br` (stereo unspecified), for which the Activity in test [1] is 0.8%; in [2], 2.9%; in [3], 3.3%; in test [4], 0.8%.

Regarding `CCOC(=O)C1=C(CN2CCC3(CC2)CC(NC(=O)OC(C)(C)C)C3)NC(c2nccs2)=NC1c1ccc(F)cc1Br` (stereo unspecified), the values for the Activity in [1], in test [4] and in [5] were 117%, 111% and 97.2%, respectively.

With `CCOC(=O)C1=C(CN2CC3(CCN(C(=O)OC(C)(C)C)C3)CC2=O)NC(c2nccs2)=NC1c1ccc(F)cc1Br` (stereo unspecified), the Activity in test [1] stood at 1.3%; in test [2] it was 2.9%; in test [3], 2.7%; in [4], 1.8%.

In the case of `CCOC(=O)C1=C(CN2CCC3(C2)CN(C(=O)OC(C)(C)C)C3)NC(c2nccs2)=NC1c1ccc(F)cc1Br` (stereo unspecified), the Activity in test [1] is 56.5%; in [4], 54.7%; in test [5], 85.3%.

In the case of `CCOC(=O)C1=C(CN2CCC3(CCN(C(=O)OC(C)(C)C)C3)C2)NC(c2nccs2)=NC1c1ccc(F)cc1Br` (stereo unspecified), the Activity in test [1] was 28.8%; in [4], 16.8%; in [5], 67.1%.

Turning to `CCOC(=O)C1=C(CN2CCC3(CC(=O)N(Cc4ccccc4)C3=O)C2)NC(c2nccs2)=NC1c1ccc(F)cc1Br` (stereo unspecified), the Activity in [1] was determined as 2.2%; in test [2] it was 2.8%; in test [3] it was 3%; in test [4], 2%.

In the case of `CCOC(=O)C1=C(CN2CCC3(CC2)CNC(=O)C3)NC(c2nccs2)=NC1c1ccc(F)cc1Br` (stereo unspecified), the Activity was 2.7% in [1], 4% in [2], 3.4% in test [3] and 2.4% in [4].

As for `CCOC(=O)C1=C(CN2CCC3(CCNC3)CC2)NC(c2nccs2)=NC1c1ccc(F)cc1Br` (stereo unspecified), the Activity in test [1] is 99.6%; in [4], 105%; in test [5], 72.5%.

For the molecule `CCOC(=O)C1=C(CN2CCC3(CC2)CC(=O)NC3=O)NC(c2nccs2)=NC1c1ccc(F)cc1Br` (stereo unspecified), the Activity in test [1] came out at 34.8%; in test [2] it was 21.1%; in test [3], 18.9%; in test [4], 22.4%.

`Nc1ccn([C@@H]2CS[C@H](CO)O2)c(=O)n1` [LAMIVUDINE]: the pEC50 in [6] was 6.49. Also, the Activity came out at 11.8% in test [1], 23.9% in [3], 4% in test [4] and 79.1% in [5].

For the molecule `CCOC(=O)C1=C(CN2CC3(CCNC3)CC2=O)NC(c2nccs2)=NC1c1ccc(F)cc1Br` (stereo unspecified), the Activity in [1] is 68.9%; in [4], 120%.

Take `CCOC(=O)C1=C(CN2CCC3(CC2)CN(C(=O)OC(C)(C)C)C3)NC(c2nccs2)=NC1c1ccc(F)cc1Br` (stereo unspecified): the Activity in test [7] worked out at 60.2%; in test [8], 60.9%; in [9], 87.7%; in test [10], 83.7%.

Take `CCOC(=O)C1=C(CN2CCC3(CC2)CC(N)C3)NC(c2nccs2)=NC1c1ccc(F)cc1Br` (stereo unspecified): the Activity in test [1] is 105%; in test [4], 114%; in [5] it was 69.9%.

Consider `CCOC(=O)C1=C(CN2CC3(CC2=O)CN(C(=O)OC(C)(C)C)C3)NC(c2nccs2)=NC1c1ccc(F)cc1Br` (stereo unspecified), for which the Activity in [1] is 1.8%; in test [2], 2.5%; in test [3], 2.4%; in [4], 3.5%.

On to `CCOC(=O)C1=C(CN2CCC3(CC2)CNC3)NC(c2nccs2)=NC1c1ccc(F)cc1Br` (stereo unspecified), for which the results for the Activity in test [1], in test [4] and in test [5] were 93.4%, 113% and 70.8%, respectively.

On to `CCOC(=O)C1=C(CN2CCC3(CNC(=O)C3)C2)NC(c2nccs2)=NC1c1ccc(F)cc1Br` (stereo unspecified), for which the Activity in test [1] came out at 2.5%; in test [2], 2.3%; in [3] it was 2.8%; in test [4], 3%.

Consider `CCOC(=O)C1=C(CN2CCC3(CC2)CCN(C(=O)OC(C)(C)C)C3)NC(c2nccs2)=NC1c1ccc(F)cc1Br` (stereo unspecified), for which the Activity in [7] worked out at 76.1%; in test [8], 92.5%; in [9], 85.3%; in [10], 85%.

For `CCOC(=O)C1=C(CN2CCC3(CCNCC3)C2)NC(c2nccs2)=NC1c1ccc(F)cc1Br` (stereo unspecified), the Activity worked out at 86.4% in [1], 88.4% in test [4] and 69.9% in [5].

Turning to `CCOC(=O)C1=C(CN2CCC3(CCNC3)C2=O)NC(c2nccs2)=NC1c1ccc(F)cc1Br` (stereo unspecified), the Activity in test [1] amounted to 81.4%; in [4], 109%.

In the case of `CCOC(=O)C1=C(CN2CCC3(CC2)CCN(C(=O)OC(C)(C)C)CC3)NC(c2nccs2)=NC1c1ccc(F)cc1Br` (stereo unspecified), the Activity in test [7] was 110%; in test [8], 91.1%; in test [9] it was 93%; in test [10], 74.5%.

Regarding `CCOC(=O)C1=C(CN2CCOCC2)NC(c2nccs2)=N[C@H]1c1ccc(F)cc1Br`, the EC90 in [11] worked out at 0.0557 µg/mL. The pEC50 in [6] is 7.92. For the same molecule, the Activity in test [1] is 22.6%.

`CCOC(=O)C1=C(CN2CC3(C2)CN(C(=O)OC(C)(C)C)C3)NC(c2nccs2)=NC1c1ccc(F)cc1Br` (stereo unspecified): the Activity in test [1] was found to be 96.5%; in test [4], 105%; in [5], 85.7%.

For the molecule `CCOC(=O)C1=C(CN2CCC3(CCN(C(=O)OC(C)(C)C)CC3)C2)NC(c2nccs2)=NC1c1ccc(F)cc1Br` (stereo unspecified), the Activity was 87% in [1], 102% in test [4] and 80.1% in test [5].

With `CCOC(=O)C1=C(CN2CC3(CNC3)C2)NC(c2nccs2)=NC1c1ccc(F)cc1Br` (stereo unspecified), the Activity worked out at 94.8% in test [1], 87.4% in test [4] and 85.9% in [5].

As to `CCOC(=O)C1=C(CN2CC3(CNC3)CC2=O)NC(c2nccs2)=NC1c1ccc(F)cc1Br` (stereo unspecified), the Activity in test [1] is 85.3%; in test [4] it was 108%.
